Experimental data: ChEMBL document CHEMBL3045116, “Synthesis and biological evaluation of 2-(5-substituted-1-((diethylamino)methyl)-2-oxoindolin-3-ylidene)-N-substituted-hydrazinecarbothioamides” (Med Chem Res, 2013)

What was measured:
Klebsiella pneumoniae = assay: Antibacterial activity against Klebsiella pneumoniae assessed as growth inhibition at 50 ug/ml by cup-plate method (reference value: 8 to 10 mm); type: functional; settings: read-out: DIZ
[1] = Cytotoxicity against Homo sapiens (human) HEL cells assessed as change in cellular morphology; type: cell-based
Human alphaherpesvirus 1 [2] = assay: Antiviral activity against acyclovir-resistant thymidine kinase negative Human herpesvirus 1 strain KOS infected human HEL cells assessed as reduction of virus-induced cytopathic effect after 3 days by colorimetric formazan-based MTS assay; type: functional, organism-based; settings: Human alphaherpesvirus 1, KOS, 72 h
In short: (§1)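 Confluent cell monolayers were infected with 100 CCID50 of virus, and serial dilutions of compound were added at the time of infection.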

Coxsackievirus B4 [3] = assay: Antiviral activity against Human coxsackievirus B4 infected human HeLa cells assessed as reduction of virus-induced cytopathic effect after 3 days by colorimetric formazan-based MTS assay; type: functional, organism-based; settings: Enterovirus B, 72 h; in short: as §1
Punta Toro virus = assay: Antiviral activity against Punta Toro virus infected in African green monkey Vero cells assessed as reduction of virus-induced cytopathic effect after 3 days by colorimetric formazan-based MTS assay; type: functional, organism-based; settings: 72 h; in short: as §1
Felid alphaherpesvirus 1 = assay: Antiviral activity against Felid herpesvirus 1 infected cat CRFK cells assessed as reduction of virus-induced cytopathic effect after 3 days by colorimetric formazan-based MTS assay; type: functional, organism-based; settings: Felid alphaherpesvirus 1, CRFK, 72 h
In short: (§2)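 Cells grown to confluency in 96-well plates ([…], Vero for lines 9–10) were infected with 100 CCID50 of virus, and serial compound dilutions were added at infection. Plates were incubated at 37 °C for 3 days, until complete CPE appeared in untreated virus controls.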

[4] = Inhibition of beta lactamase assessed as time for decolorization of iodine (reference value: 79.5 secs)
Human alphaherpesvirus 1 [5] = assay: Antiviral activity against Human herpesvirus 1 strain KOS infected human HEL cells assessed as reduction of virus-induced cytopathic effect after 3 days by colorimetric formazan-based MTS assay; type: functional, organism-based; settings: Human alphaherpesvirus 1, KOS, 72 h; in short: as §1
Aspergillus niger = assay: Antifungal activity against Aspergillus niger assessed as growth inhibition at 50 ug/ml by cup-plate method (reference value: 8 to 10 mm); type: functional; settings: read-out: DIZ
[6] = Cytotoxicity against Felis catus (cat) CRFK cells assessed as change in cellular morphology; type: cell-based; settings: crfk
In short: (§3)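 Uninfected cells were exposed to compound in parallel with the antiviral cultures. The read-out is the minimum cytotoxic concentration that causes a microscopically detectable alteration of normal cell morphology.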

Influenza B virus = assay: Antiviral activity against Influenza B virus infected in MDCK cells assessed as reduction of virus-induced cytopathic effect after 3 days by colorimetric formazan-based MTS assay; type: functional, organism-based; settings: 72 h; in short: as §1
Candida albicans = assay: Antifungal activity against Candida albicans assessed as growth inhibition at 50 ug/ml by cup-plate method (reference value: 8 to 10 mm); type: functional; settings: read-out: DIZ
[7] = tested on: Feline infectious peritonitis virus; assay: Antiviral activity against Feline Infectious peritonitis virus infected cat CRFK cells assessed as reduction of virus-induced cytopathic effect after 3 days by colorimetric formazan-based MTS assay; type: functional, organism-based; settings: Alphacoronavirus 1, CRFK, 72 h; in short: as §1
Proteus vulgaris = assay: Antibacterial activity against Proteus vulgaris assessed as growth inhibition at 50 ug/ml by cup-plate method (reference value: 8 to 10 mm); type: functional; settings: read-out: DIZ
MDCK = assay: (§4) Cytotoxicity against MDCK cells assessed as change in cellular morphology; type: cell-based, Canis lupus familiaris; settings: dog, mdck; in short: as §3
[8] = as §4; type: cell-based, Canis lupus familiaris; settings: dog, MDCK cells; in short: as §3
Staphylococcus aureus = assay: Antibacterial activity against Staphylococcus aureus assessed as growth inhibition at 50 ug/ml by cup-plate method (reference value: 8 to 10 mm); type: functional; settings: read-out: DIZ
Salmonella typhi = assay: Antibacterial activity against Salmonella enterica subsp. enterica serovar Typhi assessed as growth inhibition at 50 ug/ml by cup-plate method (reference value: 8 to 10 mm); type: functional; settings: read-out: DIZ
Human respirovirus 3 = assay: Antiviral activity against Human parainfluenza virus 3 infected African green monkey Vero cells assessed as reduction of virus-induced cytopathic effect after 3 days by colorimetric formazan-based MTS assay; type: functional, organism-based; settings: Human respirovirus 3, Vero, 72 h; in short: as §2
[9] = Inhibition of beta lactamase assessed as increase in time taken for iodine decolorization relative to control; set-up: concentration or dose not given beside the values; settings: concentration not given here
Bacillus subtilis = assay: Antibacterial activity against Bacillus subtilis assessed as growth inhibition at 50 ug/ml by cup-plate method (reference value: 8 to 10 mm); type: functional; settings: read-out: DIZ
[10] = tested on: Vesicular stomatitis virus; assay: Antiviral activity against Vesicular stomatitis virus infected human HEL cells assessed as reduction of virus-induced cytopathic effect after 3 days by colorimetric formazan-based MTS assay; type: functional, organism-based; settings: 72 h; in short: as §1
Escherichia coli = assay: Antibacterial activity against Escherichia coli assessed as growth inhibition at 50 ug/ml by cup-plate method (reference value: 8 to 10 mm); type: functional; settings: read-out: DIZ
Respirovirus muris = assay: Antiviral activity against Sendai virus infected African green monkey Vero cells assessed as reduction of virus-induced cytopathic effect after 3 days by colorimetric formazan-based MTS assay; type: functional, organism-based; settings: 72 h
CCRF-CEM = assay: Cytotoxicity against Homo sapiens (human) CEM cells assessed as growth inhibition after 72 hr by coulter counter analysis; type: functional, cell-based
In short: (§5)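 Cells in growth medium were allowed to proliferate with variable compound amounts at 37 °C in a humidified CO2 atmosphere. Incubation ran 48 h for L1210, 72 h for CEM and 96 h for HeLa. Cells were then counted with a Coulter counter.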

L1210 = assay: Cytotoxicity against Mus musculus (mouse) L1210 cells assessed as growth inhibition after 48 hr by coulter counter analysis; type: functional, cell-based; settings: L1210, 48 h; in short: as §5
Influenza A virus = assay: Antiviral activity against Unidentified Influenza A virus (H1N1) infected MDCK cells assessed as reduction of virus-induced cytopathic effect after 3 days by colorimetric formazan-based MTS assay; type: functional, organism-based; settings: 72 h; in short: as §1
[11] = tested on: Vesicular stomatitis virus; assay: Antiviral activity against Vesicular stomatitis virus infected human HeLa cells assessed as reduction of virus-induced cytopathic effect after 3 days by colorimetric formazan-based MTS assay; type: functional, organism-based; settings: 72 h; in short: as §1
[12] = tested on: Mammalian orthoreovirus 1; assay: Antiviral activity against Mammalian orthoreovirus 1 infected African green monkey Vero cells assessed as reduction of virus-induced cytopathic effect after 3 days by colorimetric formazan-based MTS assay; type: functional, organism-based; settings: Mammalian orthoreovirus 1, Vero, 72 h; in short: as §2
Influenza A virus H3N2 = assay: Antiviral activity against Influenza A virus H3N2 infected MDCK cells assessed as reduction of virus-induced cytopathic effect after 3 days by colorimetric formazan-based MTS assay; type: functional, organism-based; settings: 72 h; in short: as §1
Vaccinia virus = assay: Antiviral activity against Vaccinia virus infected human HEL cells assessed as reduction of virus-induced cytopathic effect after 3 days by colorimetric formazan-based MTS assay; type: functional, organism-based; settings: Orthopoxvirus vaccinia, 72 h; in short: as §1
[13] = tested on: Respiratory syncytial virus; assay: Antiviral activity against Respiratory syncytial virus infected human HeLa cells assessed as reduction of virus-induced cytopathic effect after 3 days by colorimetric formazan-based MTS assay; type: functional, organism-based; settings: 72 h; in short: as §1
[14] = Cytotoxicity against Chlorocebus aethiops (African green monkey) Vero cells assessed as change in cellular morphology; type: cell-based; settings: chlorocebus sabaeus
Coxsackievirus B4 [15] = assay: Antiviral activity against Human coxsackievirus B4 infected African green monkey Vero cells assessed as reduction of virus-induced cytopathic effect after 3 days by colorimetric formazan-based MTS assay; type: functional, organism-based; settings: Enterovirus B, 72 h; in short: as §1
Human alphaherpesvirus 2 = assay: Antiviral activity against Human herpesvirus 2 strain G infected human HEL cells assessed as reduction of virus-induced cytopathic effect after 3 days by colorimetric formazan-based MTS assay; type: functional, organism-based; settings: Human alphaherpesvirus 2, strain G, 72 h; in short: as §1
[16] = (§6) Cytotoxicity against Homo sapiens (human) HeLa cells assessed as change in cellular morphology; type: cell-based; settings: HeLa cells; in short: as §3
HeLa = assay: as §6; type: cell-based; settings: hela; in short: as §3

SMILES | zone of inhibition at 50 µg/mL (Klebsiella pneumoniae) [mm] | MCC [1] [µM] | EC50 (Human alphaherpesvirus 1 [2]) [µM] | EC50 (Coxsackievirus B4 [3]) [µM] | EC50 (Punta Toro virus) [µM] | EC50 (Felid alphaherpesvirus 1) [µM] | TIME [4] [h] | EC50 (Human alphaherpesvirus 1 [5]) [µM] | zone of inhibition at 50 µg/mL (Aspergillus niger) [mm] | CC50 [6] [µM] | EC50 (Influenza B virus) [µM] | zone of inhibition at 50 µg/mL (Candida albicans) [mm] | EC50 [7] [µM] | zone of inhibition at 50 µg/mL (Proteus vulgaris) [mm] | CC50 (MDCK) [µM] | MCC [8] [µM] | zone of inhibition at 50 µg/mL (Staphylococcus aureus) [mm] | zone of inhibition at 50 µg/mL (Salmonella typhi) [mm] | EC50 (Human respirovirus 3) [µM] | inhibition [9] [%] | also measured
CCN(CC)CN1C(=O)/C(=N/NC(N)=S)c2cc(Cl)ccc21 | 11 | > 100 | > 100 | > 100 | > 100 | > 100 | 0.0338 | > 100 | 11 | > 100 | > 20 | 11 | > 100 | 11 | 78.3 | 100 | 21 | 11 | > 100 | 34.6 | zone of inhibition at 50 µg/mL (Bacillus subtilis): 11 mm; EC50 [10]: > 100 µM; zone of inhibition at 50 µg/mL (Escherichia coli): 11 mm; EC50 (Respirovirus muris): > 100 µM; IC50 (CCRF-CEM): 71 µM; IC50 (L1210): 148 µM; EC50 (Influenza A virus): > 20 µM; EC50 [11]: > 100 µM; EC50 [12]: > 100 µM; EC50 (Influenza A virus H3N2): > 20 µM; EC50 (Vaccinia virus): 20 µM; EC50 [13]: > 100 µM; MCC [14]: > 100 µM; EC50 (Coxsackievirus B4 [15]): > 100 µM; EC50 (Human alphaherpesvirus 2): > 100 µM; MCC [16]: > 100 µM; CC50 (HeLa): > 100 µM
CCN(CC)CN1C(=O)/C(=N/NC(=S)Nc2ccc(Cl)cc2)c2cc(Cl)ccc21 | 11 | 100 | > 20 | > 20 | > 20 | > 4 | 0.0395 | > 20 | 21 | 9.1 | > 0.8 | 21 | > 4 | 21 | 2.4 | ≥ 0.8 | 21 | 21 | > 20 | 44.2 | zone of inhibition at 50 µg/mL (Bacillus subtilis): 21 mm; EC50 [10]: > 20 µM; zone of inhibition at 50 µg/mL (Escherichia coli): 21 mm; EC50 (Respirovirus muris): > 20 µM; IC50 (CCRF-CEM): > 125 µM; IC50 (L1210): > 125 µM; EC50 (Influenza A virus): > 0.8 µM; EC50 [11]: > 20 µM; EC50 [12]: > 20 µM; EC50 (Influenza A virus H3N2): > 0.8 µM; EC50 (Vaccinia virus): > 20 µM; EC50 [13]: > 20 µM; MCC [14]: 100 µM; EC50 (Coxsackievirus B4 [15]): > 20 µM; EC50 (Human alphaherpesvirus 2): > 20 µM; MCC [16]: 100 µM; CC50 (HeLa): 9.4 µM
CCN(CC)CN1C(=O)/C(=N/NC(=S)Nc2ccc(OC)cc2)c2cc(Cl)ccc21 | 11 | 100 | > 20 | > 0.8 | > 0.8 | > 0.8 | 0.0466 | > 20 | 11 | 3.6 | > 0.8 | 11 | > 0.8 | 21 | 11.1 | ≥ 0.8 | 11 | 21 | > 0.8 | 52.6 | zone of inhibition at 50 µg/mL (Bacillus subtilis): 11 mm; EC50 [10]: > 20 µM; zone of inhibition at 50 µg/mL (Escherichia coli): 11 mm; EC50 (Respirovirus muris): > 0.8 µM; IC50 (CCRF-CEM): 6.9 µM; IC50 (L1210): 11 µM; EC50 (Influenza A virus): > 0.8 µM; EC50 [11]: > 0.8 µM; EC50 [12]: > 0.8 µM; EC50 (Influenza A virus H3N2): > 0.8 µM; EC50 (Vaccinia virus): > 20 µM; EC50 [13]: > 0.8 µM; MCC [14]: 4 µM; EC50 (Coxsackievirus B4 [15]): > 0.8 µM; EC50 (Human alphaherpesvirus 2): > 20 µM; MCC [16]: 4 µM; CC50 (HeLa): 13.2 µM
CCN(CC)CN1C(=O)/C(=N/NC(=S)Nc2ccc(C)cc2)c2cc(Cl)ccc21 | 11 | 100 | > 20 | > 4 | > 4 | > 4 | 0.0335 | > 20 | 11 | 17.5 | > 0.8 | 11 | > 4 | 11 | 11.3 | 4 | 11 | 11 | > 4 | 34.1 | zone of inhibition at 50 µg/mL (Bacillus subtilis): 11 mm; EC50 [10]: > 20 µM; zone of inhibition at 50 µg/mL (Escherichia coli): 21 mm; EC50 (Respirovirus muris): > 4 µM; IC50 (CCRF-CEM): 4.6 µM; IC50 (L1210): 9.5 µM; EC50 (Influenza A virus): > 0.8 µM; EC50 [11]: > 4 µM; EC50 [12]: > 4 µM; EC50 (Influenza A virus H3N2): > 0.8 µM; EC50 (Vaccinia virus): > 20 µM; EC50 [13]: > 4 µM; MCC [14]: ≥ 4 µM; EC50 (Coxsackievirus B4 [15]): > 4 µM; EC50 (Human alphaherpesvirus 2): > 20 µM; MCC [16]: ≥ 4 µM; CC50 (HeLa): > 100 µM
